Article PMC6977399 (Clinical Pharmacology and Therapeutics, 2019)

Columns and labels:
[1] = target: T1, CYP2B6 (Homo sapiens, UniProt P20813); assay: CYP inhibition in human liver microsomes; format: in vitro ADME; conditions: up to 50 μM
T1 sequence (P20813 1-491): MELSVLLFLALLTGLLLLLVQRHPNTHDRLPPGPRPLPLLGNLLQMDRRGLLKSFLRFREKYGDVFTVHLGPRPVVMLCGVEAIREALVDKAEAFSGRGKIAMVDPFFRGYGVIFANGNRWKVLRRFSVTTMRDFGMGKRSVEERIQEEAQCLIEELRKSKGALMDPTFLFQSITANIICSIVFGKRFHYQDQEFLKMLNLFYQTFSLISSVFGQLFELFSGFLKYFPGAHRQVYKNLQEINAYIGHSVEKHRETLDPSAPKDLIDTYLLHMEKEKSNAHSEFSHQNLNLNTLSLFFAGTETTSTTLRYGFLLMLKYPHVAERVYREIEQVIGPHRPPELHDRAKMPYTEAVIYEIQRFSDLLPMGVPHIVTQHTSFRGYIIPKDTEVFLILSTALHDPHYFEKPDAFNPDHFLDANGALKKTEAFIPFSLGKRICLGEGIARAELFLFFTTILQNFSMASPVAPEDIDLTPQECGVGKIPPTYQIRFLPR
Outline: (§1)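 Reversible inhibition: test compound pre-incubated 10 min at 37°C with pooled human liver microsomes plus an isoform-selective probe substrate. Reaction started with NADPH (1.3 mM), then quenched with 3% formic acid in acetonitrile containing internal standard. CYP-specific metabolite formation measured by LC-MS/MS. Activity expressed as % control = (peak area ratio with compound / without compound) × 100.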

[2] = test system: Bruton's tyrosine kinase; conditions: phase I studies; cited from earlier work
[3] = phase I single-ascending and multiple-ascending dose studies; cited from earlier work
[4] = target: CYP2C9 (Homo sapiens, UniProt P11712); assay: CYP inhibition in human liver microsomes; format: in vitro ADME; conditions: up to 50 μM
Chain of CYP2C9 (P11712 whole entry): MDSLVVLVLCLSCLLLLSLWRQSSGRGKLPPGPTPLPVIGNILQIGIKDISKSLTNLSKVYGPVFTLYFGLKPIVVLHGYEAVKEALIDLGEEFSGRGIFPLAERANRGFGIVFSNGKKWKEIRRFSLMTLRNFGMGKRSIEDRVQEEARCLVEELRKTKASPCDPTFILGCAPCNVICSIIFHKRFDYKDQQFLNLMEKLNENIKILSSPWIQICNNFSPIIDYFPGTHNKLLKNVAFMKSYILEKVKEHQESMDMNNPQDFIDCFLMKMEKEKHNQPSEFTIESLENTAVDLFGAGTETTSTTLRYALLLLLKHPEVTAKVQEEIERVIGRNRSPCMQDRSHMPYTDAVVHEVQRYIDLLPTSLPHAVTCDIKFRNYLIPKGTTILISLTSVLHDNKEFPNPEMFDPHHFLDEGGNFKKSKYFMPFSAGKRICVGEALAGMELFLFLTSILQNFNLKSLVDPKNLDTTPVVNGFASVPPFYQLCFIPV
Outline: as §1

[5] = target: T2, OATP1B1 (Homo sapiens, UniProt Q9Y6L6); assay: Inhibition of OATP1B1-mediated E217ßG uptake in HEK293 cells; format: in vitro ADME
T2 sequence (Q9Y6L6 1-691): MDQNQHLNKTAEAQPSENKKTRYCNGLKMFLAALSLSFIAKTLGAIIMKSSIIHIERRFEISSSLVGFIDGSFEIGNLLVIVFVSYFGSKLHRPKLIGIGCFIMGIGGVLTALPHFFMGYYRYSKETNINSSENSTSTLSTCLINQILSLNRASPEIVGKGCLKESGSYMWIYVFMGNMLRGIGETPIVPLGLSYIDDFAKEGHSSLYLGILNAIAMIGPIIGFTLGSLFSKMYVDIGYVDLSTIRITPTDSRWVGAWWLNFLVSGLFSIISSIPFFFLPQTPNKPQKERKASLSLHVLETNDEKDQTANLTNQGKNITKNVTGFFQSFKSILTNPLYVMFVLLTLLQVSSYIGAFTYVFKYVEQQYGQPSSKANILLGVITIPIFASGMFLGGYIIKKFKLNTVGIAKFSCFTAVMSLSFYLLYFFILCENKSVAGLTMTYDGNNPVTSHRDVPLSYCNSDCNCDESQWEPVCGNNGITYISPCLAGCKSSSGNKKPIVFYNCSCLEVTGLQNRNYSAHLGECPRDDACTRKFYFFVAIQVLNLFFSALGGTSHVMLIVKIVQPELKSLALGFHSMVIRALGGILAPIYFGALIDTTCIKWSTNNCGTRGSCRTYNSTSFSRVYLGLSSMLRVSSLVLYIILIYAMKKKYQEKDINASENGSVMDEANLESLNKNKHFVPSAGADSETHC

[6] = target: T3, CYP2C8 (Homo sapiens, UniProt P10632); assay: CYP inhibition in human liver microsomes; format: in vitro ADME; conditions: up to 50 μM
T3 sequence (P10632 1-490): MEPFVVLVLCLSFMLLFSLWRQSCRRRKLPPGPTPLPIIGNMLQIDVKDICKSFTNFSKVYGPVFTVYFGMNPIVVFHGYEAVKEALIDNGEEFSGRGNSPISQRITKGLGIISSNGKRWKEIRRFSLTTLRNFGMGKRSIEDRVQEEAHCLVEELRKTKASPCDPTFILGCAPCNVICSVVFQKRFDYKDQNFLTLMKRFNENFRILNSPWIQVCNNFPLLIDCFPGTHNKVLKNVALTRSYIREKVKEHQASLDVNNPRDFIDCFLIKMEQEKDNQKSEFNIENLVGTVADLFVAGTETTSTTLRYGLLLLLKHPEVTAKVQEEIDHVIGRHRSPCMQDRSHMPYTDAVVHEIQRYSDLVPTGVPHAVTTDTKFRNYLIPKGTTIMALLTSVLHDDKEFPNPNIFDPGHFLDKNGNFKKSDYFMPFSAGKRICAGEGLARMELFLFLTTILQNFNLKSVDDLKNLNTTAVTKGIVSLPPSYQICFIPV
Outline: as §1

[7] = test system: CYP3A; assay: Reversible CYP3A inhibition in human liver microsomes; format: in vitro ADME; conditions: MDZ and testosterone as probe substrates
Outline: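 Test compound was pre-incubated for 10 min at 37°C with pooled human liver microsomes containing an isoform-selective substrate. Metabolite formation was expressed as % control activity, calculated as the peak area ratio with compound divided by the peak area ratio without compound, ×100.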

## C[C@H]1CN(C2COC2)CCN1c1ccc(Nc2cc(-c3ccnc(N4CCn5c(cc6c5CC(C)(C)C6)C4=O)c3CO)cn(C)c2=O)nc1 [fenebrutinib]
[1]
  reversible or time-dependent inhibition of CYP2B6: No reversible or time‐dependent inhibition
[2]
  plasma concentration showing target engagement: 100 nM
[3]
  terminal half-life (t1/2): 4−10 hours
[4]
  reversible or time-dependent inhibition of CYP2C9: No reversible or time‐dependent inhibition
[5]
  IC50: 19.7 µM
[5]; human, HEK293 cells stably expressing human OATP1B1, pH 7.4, probe E217ßG (1 μM)
  inhibition at 30 μM: 62.8%
[6]
  reversible or time-dependent inhibition of CYP2C8: No reversible or time‐dependent inhibition
[7]
  reversible CYP3A inhibition: no reversible CYP3A inhibition
